# pEC50: −log10 of the molar value.
# Tests used:
# [1] = Partition coefficient (logP); format: physicochemical; conditions: octanol/water
# How it was run: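 Computed, not measured: fragmentation method of Ghose et al. on a topological basis. Structures built and minimized with the MM2 force field. Conformation-independent log P values.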
# CCRF-CEM = test: The compound was tested for inhibition of P-glycoprotein mediated daunomycin efflux in multidrug resistant CCRF-CEM vcr1000 cells.; format: functional, cell-based; conditions: Homo sapiens
# How it was run: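 Vincristine-selected CCRF-CEM vcr1000 T-lymphoblasts grown in RPMI1640 with 10% FCS, selecting agent removed at least 1 week before use. Cells at 1 × 10^6/mL preloaded with 3.2 µM daunomycin (final) for 30 min at 37 °C, pelleted, then resuspended in 37 °C medium with modulator (eight concentrations, 1:2.5 dilutions, 3 nM–500 µM range). Samples taken at 0, 60, 120, 180 and 240 s into ice-cold stop medium containing verapamil (10 µg/mL final). An exponential fit gives the first-order rate constant (Vmax/Km) as the slope at time zero. Efflux in parental CCRF-CEM cells, set to equal initial fluorescence, is subtracted as passive diffusion. EC50 comes from Vmax/Km versus concentration, as mean ± SD of at least three independent experiments.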
# [2] = Lipophilicity (log kw value) was determined; format: physicochemical; conditions: reversed-phase HPLC, methanol/buffer pH 7.4
# How it was run: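 Reversed-phase HPLC on an RP-8 column (5 µm), eluent methanol/aqueous phase adjusted to pH 7.4 with 1/60 M Soerensen buffer, detection at 254 nm. log k′ measured at 70%, 60% and 50% methanol, then extrapolated to 0% methanol by linear regression to give log kw.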
logP [1],pEC50 (CCRF-CEM),Log kw [2],SMILES
3.76,5.61,–,CC(C)(C)OC(=O)CN(Cc1ccccc1)[C@H]1c2cc(C#N)ccc2OC(C)(C)[C@@H]1O
1.24,2.84,–,CN[C@H]1c2cc(C#N)ccc2OC(C)(C)[C@@H]1O
4.51,6.37,6.1,Cc1ccc(C(=O)N2c3ccccc3[C@H](N3CCN(Cc4ccccc4)CC3)[C@@H](O)[C@@H]2C)cc1
3.11,6.19,5.53,CC1(C)Oc2ccc(C#N)cc2[C@H](N2CCN(Cc3ccccc3)CC2)[C@H]1O
3.92,5.25,5.47,Cc1ccc(C(=O)O[C@H]2[C@H](C)Nc3ccccc3[C@@H]2N2CCCC2)cc1
3.12,4.23,4.35,CC1(C)Oc2ccc(C#N)cc2[C@H](NCc2ccccc2)[C@H]1O
3.34,5.10,4.2,Cc1ccc(C(=O)N2c3ccccc3[C@H](N3CCCC3)[C@@H](O)[C@@H]2C)cc1
1.79,4.33,–,CC(C)(C)OC(=O)CN[C@H]1c2cc(C#N)ccc2OC(C)(C)[C@@H]1O
4.52,5.49,5.38,Cc1ccc(C(=O)N2c3ccccc3[C@H](NCc3ccccc3)[C@@H](O)[C@@H]2C)cc1
4.78,6.47,–,CCN(CC)CCCC(C)N[C@H]1c2ccccc2N[C@@H](C)[C@@H]1OC(=O)c1ccc(C)cc1 (stereo partly drawn)
4.2,5.71,–,CCN(CC)CCCC(C)N[C@H]1c2ccccc2N(C(=O)c2ccc(C)cc2)[C@@H](C)[C@@H]1O (stereo partly drawn)
